Measurements reported in ChEMBL document CHEMBL4196034, “Family-wide analysis of aminoacyl-sulfamoyl-3-deazaadenosine analogues as inhibitors of aminoacyl-tRNA synthetases” (Eur J Med Chem, 2018).
Activity calls are given as the source filed them. The rule behind the calls is not given here.

Legend:
[1] = tested on: Staphylococcus aureus; experiment: Antibacterial activity against Staphylococcus aureus ATCC 65381 up to 100 uM after 18 to 24 hrs by two fold serial dilution method; format: functional, organism-based
Method in brief: (§1)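 Broth microdilution, twofold series from 100 µM down to 0.39 µM, in LB medium. MIC50 was taken as the lowest concentration giving 50% growth inhibition after 18-24 h incubation at 37.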

[2] = tested on: Pseudomonas aeruginosa; experiment: Antibacterial activity against Pseudomonas aeruginosa PAO1 up to 100 uM after 18 to 24 hrs by two fold serial dilution method; format: functional, organism-based; method in brief: as §1
[3] = tested on: Kocuria rhizophila; experiment: Antibacterial activity against Kocuria rhizophila ATCC 9341 up to 100 uM after 18 to 24 hrs by two fold serial dilution method; format: functional, organism-based; conditions: DC2201; method in brief: as §1
[4] = target: Aspartate--tRNA ligase (Escherichia coli (strain K12)) (UniProt P21889); experiment: (§2) Inhibition of Aspartate-tRNA synthetase in Escherichia coli K-12 BW28357 S30 extract assessed as reduction in tRNA aminoacylation at 2.5 uM preincubated for 5 mins followed by Escherichia coli tRNA and 14C-labeled aspartic acid addition measured after 5 mins by liquid scintillation counting method
Aspartate--tRNA ligase (Escherichia coli (strain K12)), sequence (P21889 whole entry, looked up): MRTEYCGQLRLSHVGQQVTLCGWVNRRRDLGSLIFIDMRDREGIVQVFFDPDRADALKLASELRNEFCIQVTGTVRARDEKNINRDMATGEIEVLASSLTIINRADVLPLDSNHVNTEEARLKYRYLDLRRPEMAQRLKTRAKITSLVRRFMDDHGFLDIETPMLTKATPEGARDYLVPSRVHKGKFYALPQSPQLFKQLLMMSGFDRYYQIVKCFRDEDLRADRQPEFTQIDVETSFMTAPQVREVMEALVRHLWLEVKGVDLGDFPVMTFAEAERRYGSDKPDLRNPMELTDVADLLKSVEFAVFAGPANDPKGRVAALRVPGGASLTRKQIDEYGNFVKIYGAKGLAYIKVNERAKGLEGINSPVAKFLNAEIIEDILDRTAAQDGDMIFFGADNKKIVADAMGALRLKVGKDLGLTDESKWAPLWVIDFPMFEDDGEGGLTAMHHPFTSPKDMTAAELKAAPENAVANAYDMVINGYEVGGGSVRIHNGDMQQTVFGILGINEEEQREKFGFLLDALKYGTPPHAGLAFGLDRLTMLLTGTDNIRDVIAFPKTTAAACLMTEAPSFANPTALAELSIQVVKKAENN
Method in brief: (§3)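 E. coli K-12 BW28357 cells were grown in LB to A600 0.5, washed in 20 mM Tris.HCl, 10 mM MgCl2, 100 mM KCl, pH 8.0, then sonicated in the same buffer plus 1 mM DTT. The lysate was spun at 15,000 g. Inhibitor (2.5 µM) was preincubated with extract for 5 min. Aminoacylation mix: 30 mM Tris pH 8.0, 5 g/L E. coli tRNA, 3 mM ATP, 8 mM MgCl2, 40 µM 14C-amino acid. Reaction ran at room temperature. TCA precipitation after 5 min, then scintillation counting. Activity was expressed relative to the no-compound control, average of three experiments.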

[5] = tested on: Escherichia coli; experiment: Antibacterial activity against Escherichia coli NCIB 8743 up to 100 uM after 18 to 24 hrs by two fold serial dilution method; format: functional, organism-based; method in brief: as §1
[6] = tested on: Staphylococcus epidermidis; experiment: Antibacterial activity against Staphylococcus epidermidis RP62A up to 100 uM after 18 to 24 hrs by two fold serial dilution method; format: functional, organism-based; method in brief: as §1
[7] = target: Aspartate--tRNA ligase (Escherichia coli (strain K12), UniProt P21889); experiment: Inhibition of Escherichia coli BL21(DE3) Aspartyl-tRNA synthetase assessed as reduction in tRNA aminoacylation preincubated for 10 mins with Escherichia coli tRNA and 14C-labeled aspartic acid followed by ATP addition by liquid scintillation counting method; conditions: read-out: Ki(app)
Aspartate--tRNA ligase, sequence (P21889 whole entry): as the sequence (P21889 whole entry, looked up) above
Method in brief: (§4)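 Purified E. coli aaRS, expressed in Rosetta 2 (DE3) pLysS: ileRS 50 nM, tyrRS 0.5 nM, leuRS 2.5 nM, aspRS, serRS and glyRS 2 nM each. Buffer was 20 mM Tris, 100 mM KCl, 10 mM MgCl2, 5 mM β-mercaptoethanol, pH 7.5. Enzyme was preincubated 10 min at 37°C with serially diluted compound, 50 µM 14C-amino acid, 2 mg/ml tRNA and pyrophosphatase. Reaction was started with 500 µM ATP and quenched within the linear zone, then TCA-precipitated and counted. Ki app came from Greco-Hakala fits.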

[8] = target: T1, Tyrosine--tRNA ligase (Escherichia coli (strain K12), UniProt P0AGJ9); experiment: (§5) Inhibition of Escherichia coli BL21(DE3) Tyrosyl-tRNA synthetase assessed as reduction in tRNA aminoacylation preincubated for 10 mins with Escherichia coli tRNA and 14C-labeled tyrosine followed by ATP addition by liquid scintillation counting method; conditions: read-out: Ki(app); method in brief: as §4
T1 sequence (P0AGJ9 whole entry): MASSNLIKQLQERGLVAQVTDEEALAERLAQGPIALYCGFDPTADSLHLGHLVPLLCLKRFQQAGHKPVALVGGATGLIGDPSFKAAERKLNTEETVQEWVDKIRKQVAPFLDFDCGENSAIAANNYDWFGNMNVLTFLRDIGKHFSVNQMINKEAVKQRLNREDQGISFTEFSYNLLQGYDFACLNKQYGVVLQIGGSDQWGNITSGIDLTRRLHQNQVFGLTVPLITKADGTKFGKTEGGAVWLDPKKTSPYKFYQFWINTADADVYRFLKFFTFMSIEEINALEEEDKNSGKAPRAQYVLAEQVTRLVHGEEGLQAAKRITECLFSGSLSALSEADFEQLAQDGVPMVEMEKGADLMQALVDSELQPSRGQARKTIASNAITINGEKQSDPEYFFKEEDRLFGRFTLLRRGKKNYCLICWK

[9] = target: T2, Tyrosine--tRNA ligase (Escherichia coli (strain K12)) (UniProt P0AGJ9); experiment: as §2, with “Tyrosyl-tRNA” for “Aspartate-tRNA”, “tyrosine” for “aspartic acid”, “method relative to control” for “method”; method in brief: as §3
T2 sequence (whole entry): T1 sequence (P0AGJ9 whole entry)

[10] = tested on: Escherichia coli K-12; experiment: (§6) Inhibition of Glycyl-tRNA synthetase in Escherichia coli K-12 BW28357 S30 extract assessed as reduction in tRNA aminoacylation at 2.5 uM preincubated for 5 mins followed by Escherichia coli tRNA and 14C-labeled glycine addition measured after 5 mins by liquid scintillation counting method; method in brief: as §3
[11] = as §5, with “Glycine-tRNA” for “Tyrosyl-tRNA”, “synthetase alpha subunit/Glycine-tRNA synthetase beta subunit” for “synthetase”, “glycine” for “tyrosine”; conditions: read-out: Ki(app); method in brief: as §4
[12] = target: Leucine--tRNA ligase (Escherichia coli (strain K12), UniProt P07813); experiment: Inhibition of Escherichia coli BL21(DE3) Leucyl-tRNA synthetase assessed as reduction in tRNA aminoacylation preincubated for 10 mins with Escherichia coli tRNA and 14C-labeled leucine followed by ATP addition by liquid scintillation counting method; conditions: read-out: Ki(app)
Leucine--tRNA ligase, sequence (P07813 whole entry): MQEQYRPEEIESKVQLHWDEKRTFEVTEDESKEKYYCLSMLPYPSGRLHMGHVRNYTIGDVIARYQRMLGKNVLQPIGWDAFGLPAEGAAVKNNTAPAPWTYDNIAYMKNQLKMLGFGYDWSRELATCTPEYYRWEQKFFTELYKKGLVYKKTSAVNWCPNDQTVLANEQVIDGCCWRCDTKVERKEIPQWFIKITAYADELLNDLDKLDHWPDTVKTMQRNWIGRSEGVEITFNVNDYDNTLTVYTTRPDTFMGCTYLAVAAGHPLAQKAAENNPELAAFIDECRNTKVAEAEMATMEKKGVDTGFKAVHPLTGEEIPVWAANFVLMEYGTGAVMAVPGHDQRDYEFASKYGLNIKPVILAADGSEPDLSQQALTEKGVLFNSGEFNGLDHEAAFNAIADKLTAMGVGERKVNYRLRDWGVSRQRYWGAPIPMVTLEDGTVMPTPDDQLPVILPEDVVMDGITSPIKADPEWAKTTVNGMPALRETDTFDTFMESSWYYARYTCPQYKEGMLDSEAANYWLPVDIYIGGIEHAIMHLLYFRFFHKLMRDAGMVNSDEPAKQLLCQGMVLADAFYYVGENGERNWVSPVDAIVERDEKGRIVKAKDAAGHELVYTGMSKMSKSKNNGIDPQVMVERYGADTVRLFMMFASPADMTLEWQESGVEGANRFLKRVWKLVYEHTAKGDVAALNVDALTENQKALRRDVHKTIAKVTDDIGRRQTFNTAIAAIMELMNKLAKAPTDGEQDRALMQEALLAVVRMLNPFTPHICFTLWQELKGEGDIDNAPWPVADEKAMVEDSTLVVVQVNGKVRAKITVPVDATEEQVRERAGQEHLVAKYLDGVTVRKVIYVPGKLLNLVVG

[13] = target: Serine--tRNA ligase (Escherichia coli (strain K12), UniProt P0A8L1); experiment: Inhibition of Escherichia coli BL21(DE3) Seryl-tRNA synthetase assessed as reduction in tRNA aminoacylation preincubated for 10 mins with Escherichia coli tRNA and 14C-labeled serine followed by ATP addition by liquid scintillation counting method; conditions: read-out: Ki(app); method in brief: as §4
Serine--tRNA ligase, sequence (P0A8L1 whole entry): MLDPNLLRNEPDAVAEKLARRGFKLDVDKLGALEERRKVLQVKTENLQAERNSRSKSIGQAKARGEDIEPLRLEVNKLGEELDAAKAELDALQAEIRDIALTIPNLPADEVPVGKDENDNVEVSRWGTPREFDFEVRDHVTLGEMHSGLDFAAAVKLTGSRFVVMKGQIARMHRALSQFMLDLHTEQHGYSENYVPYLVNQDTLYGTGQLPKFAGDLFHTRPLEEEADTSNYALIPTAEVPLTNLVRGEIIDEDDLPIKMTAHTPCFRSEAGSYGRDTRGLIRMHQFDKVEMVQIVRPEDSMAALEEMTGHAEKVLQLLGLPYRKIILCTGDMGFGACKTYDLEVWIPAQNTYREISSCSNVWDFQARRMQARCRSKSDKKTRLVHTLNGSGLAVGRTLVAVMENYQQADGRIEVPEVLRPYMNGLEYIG

[14] = target: Serine--tRNA ligase (Escherichia coli (strain K12)) (UniProt P0A8L1); experiment: Inhibition of Serine-tRNA synthetase in Escherichia coli K-12 BW28357 S30 extract assessed as reduction in tRNA aminoacylation at 2.5 uM preincubated for 5 mins followed by Escherichia coli tRNA and 14C-labeled serine addition measured after 5 mins by liquid scintillation counting method; method in brief: as §3
Serine--tRNA ligase (Escherichia coli (strain K12)), sequence (P0A8L1 whole entry, looked up): as the sequence (P0A8L1 whole entry) above

[15] = target: Isoleucine--tRNA ligase (Escherichia coli K-12, UniProt P00956); experiment: Inhibition of Escherichia coli BL21(DE3) Isoleucyl-tRNA synthetase assessed as reduction in tRNA aminoacylation preincubated for 10 mins with Escherichia coli tRNA and 14C-labeled isoleucine followed by ATP addition by liquid scintillation counting method; conditions: read-out: Ki(app); method in brief: as §4
Isoleucine--tRNA ligase, sequence (P00956 whole entry): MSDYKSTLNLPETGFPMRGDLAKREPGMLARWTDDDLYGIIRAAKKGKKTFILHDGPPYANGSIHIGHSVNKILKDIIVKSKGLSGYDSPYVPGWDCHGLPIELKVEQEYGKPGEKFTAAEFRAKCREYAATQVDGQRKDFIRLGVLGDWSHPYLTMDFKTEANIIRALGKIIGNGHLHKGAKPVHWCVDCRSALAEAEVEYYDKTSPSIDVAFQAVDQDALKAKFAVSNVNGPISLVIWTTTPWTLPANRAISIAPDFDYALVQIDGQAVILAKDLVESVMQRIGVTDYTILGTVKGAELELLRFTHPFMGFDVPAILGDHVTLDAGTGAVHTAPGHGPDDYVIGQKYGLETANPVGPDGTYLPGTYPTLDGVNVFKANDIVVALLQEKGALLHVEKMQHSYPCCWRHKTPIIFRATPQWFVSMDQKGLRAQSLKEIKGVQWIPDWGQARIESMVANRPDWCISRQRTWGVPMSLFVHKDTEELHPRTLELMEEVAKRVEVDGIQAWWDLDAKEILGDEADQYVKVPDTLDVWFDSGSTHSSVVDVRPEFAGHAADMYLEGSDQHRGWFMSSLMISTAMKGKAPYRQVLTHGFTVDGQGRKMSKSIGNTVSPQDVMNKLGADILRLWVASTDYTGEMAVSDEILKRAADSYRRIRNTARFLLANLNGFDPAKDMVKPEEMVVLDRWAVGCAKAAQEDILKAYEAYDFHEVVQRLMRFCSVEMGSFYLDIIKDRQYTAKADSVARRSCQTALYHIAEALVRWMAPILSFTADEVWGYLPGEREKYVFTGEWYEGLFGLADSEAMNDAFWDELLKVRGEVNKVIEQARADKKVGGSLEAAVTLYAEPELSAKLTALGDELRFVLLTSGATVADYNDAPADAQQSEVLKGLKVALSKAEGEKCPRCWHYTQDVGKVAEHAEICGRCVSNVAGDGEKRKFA

[16] = target: Isoleucine--tRNA ligase (Escherichia coli K-12) (UniProt P00956); experiment: as §6, with “Isoleucyl-tRNA” for “Glycyl-tRNA”, “isoleucine” for “glycine”, “method relative to control” for “method”; method in brief: as §3
Isoleucine--tRNA ligase (Escherichia coli K-12), sequence (P00956 whole entry): as above

SMILES	inhibition [4]	Ki [7] [nM]	Ki [8] [nM]	inhibition [9]	inhibition [10]	Ki [12] [nM]	Ki [13] [nM]	inhibition [14]	Ki [15] [nM]	inhibition [16]	Activity [1]	Activity [2]	Activity [3]	Activity [5]	Activity [6]	Ki [11] [nM]
Nc1nccc2c1ncn2[C@@H]1O[C@H](COS(=O)(=O)NC(=O)[C@@H](N)Cc2ccc(O)cc2)[C@@H](O)[C@H]1O			29.9	40 to 50%							inactive	inactive	inactive	inactive	inactive	
NCC(=O)NS(=O)(=O)OC[C@H]1O[C@@H](n2cnc3c(N)nccc32)[C@H](O)[C@@H]1O					inactive						inactive	inactive	inactive	inactive	inactive	> 2000
Nc1ncnc2c1ncn2[C@@H]1O[C@H](COS(=O)(=O)NC(=O)[C@@H](N)CC(=O)O)[C@@H](O)[C@H]1O	Active	0.052									inactive	inactive	inactive	inactive	inactive	
CC(C)C[C@H](N)C(=O)NS(=O)(=O)OC[C@H]1O[C@@H](n2cnc3c(N)ncnc32)[C@H](O)[C@@H]1O											inactive	inactive	inactive	inactive	inactive	
CC[C@H](C)[C@H](N)C(=O)NS(=O)(=O)OC[C@H]1O[C@@H](n2cnc3c(N)ncnc32)[C@H](O)[C@@H]1O									1.92	Active	inactive	inactive	inactive	inactive	inactive	

Continued, in another order:

inhibition [4]	Ki [7] [nM]	Ki [8] [nM]	inhibition [9]	inhibition [10]	Ki [12] [nM]	Ki [13] [nM]	inhibition [14]	Ki [15] [nM]	inhibition [16]	SMILES	Activity [1]	Activity [2]	Activity [3]	Activity [5]	Activity [6]	Ki [11] [nM]
inactive	25.3									Nc1nccc2c1ncn2[C@@H]1O[C@H](COS(=O)(=O)NC(=O)[C@@H](N)CC(=O)O)[C@@H](O)[C@H]1O	inactive	inactive	inactive	inactive	inactive	
		2.93	Active							Nc1ncnc2c1ncn2[C@@H]1O[C@H](COS(=O)(=O)NC(=O)[C@@H](N)Cc2ccc(O)cc2)[C@@H](O)[C@H]1O	inactive	inactive	inactive	inactive	inactive	
				Active						NCC(=O)NS(=O)(=O)OC[C@H]1O[C@@H](n2cnc3c(N)ncnc32)[C@H](O)[C@@H]1O	inactive	inactive	inactive	inactive	inactive	148
					0.654					CC(C)C[C@H](N)C(=O)NS(=O)(=O)OC[C@H]1O[C@@H](n2cnc3c(N)nccc32)[C@H](O)[C@@H]1O	inactive	inactive	inactive	inactive	inactive	
						0.18	Active			Nc1ncnc2c1ncn2[C@@H]1O[C@H](COS(=O)(=O)NC(=O)[C@@H](N)CO)[C@@H](O)[C@H]1O	inactive	inactive	inactive	inactive	inactive	
						523	inactive			Nc1nccc2c1ncn2[C@@H]1O[C@H](COS(=O)(=O)NC(=O)[C@@H](N)CO)[C@@H](O)[C@H]1O	inactive	inactive	inactive	inactive	inactive	
								213	40 to 50%	CC[C@H](C)[C@H](N)C(=O)NS(=O)(=O)OC[C@H]1O[C@@H](n2cnc3c(N)nccc32)[C@H](O)[C@@H]1O	inactive	inactive	inactive	inactive	inactive	
